PubChem BioAssay AID463104 (Sanford-Burnham Center for Chemical Genomics, 2010)
Screen size: about 330,000 compounds; about 1,100 (0.33%) were called active. The sample as a whole holds a higher share of actives than the screen did. A number with no mark means an inactive call.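 The calls were made as follows: active = versus positive control, 20 µM dose yields 30% or more activation; inactive = the rest.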

experiment: IRE1-XBP1 pathway stimulators – cell-based, CHO-XBP1 luciferase reporter, luminescence, uHTS, primary screen (AID 463104); conditions: IRE1-XBP1 UPR activation, at 20 µM, hits give high values, percent of tunicamycin response, DMSO as zero;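 also: 100% = tunicamycin at 10 µg/mL and 0% = DMSO only wells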
In short: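 incubation = overnight seeding at 37 °C, 6 h compound treatment at 37 °C | assay system = CHO-XBP1 cells stably carrying IRE1-XBP1-driven luciferase reporter | input = 1000 cells per well | detection = luciferase luminescence | dosing = single point, 20 µM final compound, 1% DMSO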

| SMILES | activation |
| --- | --- |
| CNC(=O)O/N=C(\N)Cc1csc2ccc(Cl)cc12 | 0.76% |
| CC(C(=O)Nc1ccc(Cl)cc1Cl)N1CC=C(c2ccccc2)CC1 (stereo not given) | -1.2% |
| COc1cc(Cn2c(N)c(C(=O)NCc3ccco3)c3nc4ccccc4nc32)cc(OC)c1OC | 35.8% (active) |
| CCOC(=O)c1c(N)n(Cc2ccccc2)c2nc3ccccc3nc12 | 2.64% |
| COC(=O)C1=C(c2ccccc2)C[C@@H]2CC[C@H]1N2C(=O)NCc1ccco1 | 1.2% |
